What was measured:
[1] = system: MCF-7 (mammary carcinoma) cells; test: MTT assay, IC50 against breast cancer cells; format: cell-based; settings: Homo sapiens, MCF7, 48 h, read-out: IC50 (μM) MCF-7
Summary of the method: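 MCF-7 cells grown in DMEM with human insulin (10 μg mL−1), 10% FBS, amphotericin B and gentamicin at 37 °C, 5% CO2. Seeded at 5000 cells per well for 12 h, then exposed 48 h to the test compound at 0.1, 1, 10, 100 and 1000 μM, with untreated controls. PBS wash, 0.5 mg mL−1 MTT for 90 min at 37 °C, DMSO solubilisation, A570.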

myoblast cells (C2C12) [2] = test: MTT assay, IC50 against myoblast cells; format: cell-based; settings: C2C12, 48 h, read-out: IC50 (μM) C2C12
Summary of the method: (§1)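 Cells kept at 37 °C, 5% CO2: AGS in RPMI-1640 and C2C12 in DMEM, each with 10% FBS, 0.25 μg mL−1 amphotericin B and 25 μg mL−1 gentamicin. 5000 cells/well were seeded for 12 h, then given test compound at 1000, 100, 10, 1 and 0.1 μM for 48 h. Untreated cells served as controls.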

[3] = system: AGS (gastric adenocarcinoma) cells; test: MTT assay, IC50 against gastric cancer cells; format: cell-based; settings: 48 h, read-out: IC50 (μM) AGS
Summary of the method: as §1

myoblast cells (C2C12) [4] = test: MTT cell viability of normal myoblast cells at a single concentration; format: cell-based, human; settings: DHPM 10 μM, 48 hours
Summary of the method: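 C2C12 myoblasts were grown in DMEM with 10% FBS, amphotericin B and gentamicin at 37 °C, 5% CO2, and seeded at 5000 cells/well for 12 h. Test compound was applied at 10 μM for 48 h. Cells were washed with PBS, given 0.5 mg mL−1 MTT in PBS for 90 min at 37 °C, and the formazan was dissolved in DMSO with 30 min agitation in the dark. A570 was read, in triplicate.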

Row | IC50 [1] [µM] | IC50 [3] [µM] | SMILES | IC50 (myoblast cells (C2C12) [2]) [µM] | viability (%) of myoblast cells (C2C12) (myoblast cells (C2C12) [4]) [%]
1 | 10.1 ± 1.3 | 20.2 ± 2.1 | CCCCCCCC/C=C\CCCCCCCCOC(=O)C1=C(C)NC(=S)NC1c1ccccc1O (stereo not shown) [11b, (Z)-Octadec-9-enyl 4-(2-hydroxyphenyl)-6-methyl-2-thioxo-1,2,3,4-tetrahydropyrimidine-5-carboxylate] | 88.5 ± 6.4 | 
2 | 8.8 ± 8.3 | 146 ± 25.9 | CCCCCCCC/C=C\CCCCCCCCOC(=O)C1=C(C)NC(=S)NC1c1cccc(Cl)c1 (stereo not shown) [11f, (Z)-Octadec-9-enyl 4-(3-chlorophenyl)-6-methyl-2-thioxo-1,2,3,4-tetrahydropyrimidine-5-carboxylate] | 307 ± 143 | 
3 | 16.4 ± 2.7 | 101.8 ± 0.6 | CCCCCCCC/C=C\CCCCCCCCOC(=O)C1=C(C)NC(=S)NC1c1ccc(OC)cc1 (stereo not shown) [11i, (Z)-Octadec-9-enyl 4-(4-methoxyphenyl)-6-methyl-2-thioxo-1,2,3,4-tetrahydropyrimidine-5-carboxylate] | 166 ± 8.9 | 
4 | 39.2 ± 4.9 | 126 ± 4.6 | CCCCCCCC/C=C\CCCCCCCCOC(=O)C1=C(C)NC(=S)NC1c1ccc(C)cc1 (stereo not shown) [11h, (Z)-Octadec-9-enyl 6-methyl-2-thioxo-4-(p-tolyl)-1,2,3,4-tetrahydropyrimidine-5-carboxylate] | 362 ± 12.6 | 
5 | 28.4 ± 7 | 125 ± 6.2 | CCCCCCCC/C=C\CCCCCCCCOC(=O)C1=C(C)NC(=S)NC1c1cccc(O)c1 (stereo not shown) [11c, (Z)-Octadec-9-enyl 4-(3-hydroxyphenyl)-6-methyl-2-thioxo-1,2,3,4-tetrahydropyrimidine-5-carboxylate] | 446 ± 84.2 | 
6 | 2.3 ± 0.4 | 12.1 ± 0.4 | CCCCCCCC/C=C\CCCCCCCCOC(=O)C1=C(C)NC(=O)NC1c1cccc(O)c1 (stereo not shown) [10c, (Z)-Octadec-9-enyl 4-(3-hydroxyphenyl)-6-methyl-2-oxo-1,2,3,4-tetrahydropyrimidine-5-carboxylate] | 18.4 ± 10.5 | ~70
7 | 25.6 ± 7.3 | 40 ± 6.2 | CCOC(=O)C1=C(C)NC(=S)NC1c1cccc(O)c1 (stereo not shown) [Monastrol, reference compound] | 35.5 ± 6.4 | 
